Measured values gathered from unrelated publications.
Matrix: plasma

CC(C)(Sc1ccncc1-c1ccc(C#N)c2ccccc12)C(=O)O  Vd/F (male human; oral; 5 mg; single dose, fasted, healthy volunteers): 419 L
CO[C@H]1CC[C@H](N2C(=O)CNc3ncc(-c4ccc(C(C)(C)O)nc4)nc32)CC1  Vd/F (human; oral; 30 mg; patients): 195 L
COc1cc(C(=O)NC2CCN(C)CC2)c(F)cc1Nc1ncc(C(F)(F)F)c(Oc2cccc3c2C(=O)N(C)C3)n1  Vd/F (human; oral; 10 mg; multiple doses, once daily, patients): 776 L
C[C@@]1(c2cc(NC(=O)c3ccc(C#N)cn3)ccc2F)C=CSC(N)=N1  Vd/F (human; oral; 150 mg; single dose): 247 L
Cc1cc(Nc2cc(N3CCN(C)CC3)nc(/C=C/c3ccccc3)n2)n[nH]1  Vd/F (human; oral; 350 mg/m²; patients): 2340 L
c1cnc2ccc(Nc3nc(NC4CC4)c4nc[nH]c4n3)cc2c1  Vd/F (human; oral; 200 mg/m²; patients): 267 L
COc1ccc([C@@H]2CN(C(=O)[C@@H](O)CO)C[C@@]2(C)[C@@H](C)O)cc1OC1CN(c2ccc(C)cn2)C1  Vd/F (human; oral; 40 mg; single dose, healthy volunteers): 77.7 L
CCNCCCNC/C=C\CNCCCNCC  Vd (human; intravenous; 100 mg; patients, infusion): 1.17 L/kg
